Assay outcomes: PubChem BioAssay, several laboratories
PLC-beta3 inh: human PLC-beta3 inhibitors, primary screen, biochemical, fluorescence. Purified PLC-beta3, fluorogenic substrate. inhibition, % at 12.2 µM. 370,000 tested, 0.18% active. AID 720704, 2013; in the data active = inhibition above about 11%
IMP-1 inhibitor: IMP-1 metallo-beta-lactamase inhibitors, primary screen, biochemical, epi-absorbance readout, Pseudomonas aeruginosa enzyme; metallo-beta-lactamase IMP-1 (Pseudomonas aeruginosa); purified IMP-1, nitrocefin hydrolysis, epi-absorbance fluorescence; inhibition, % at 5.6 µM; 290,000 tested, 0.45% active;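 active = inhibition above the mean plus 3 SD of all compounds in the same screening run, cut at about 4.5% in these data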
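System: purified recombinant IMP-1 beta-lactamase. Medium: Zinc- and detergent-supplemented HEPES buffer, pH 7.1. Compound: one 5.6 µM dose […]. Schedule: 15 min preincubation plus 25 min reaction at 25 °C. Technique: Epi-absorbance fluorescence, 480 nm excitation, 530 nm emission.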
VIM-2 inhibitor: VIM-2 metallo-beta-lactamase inhibitors, primary screen, biochemical, epi-absorbance readout, Pseudomonas aeruginosa enzyme | inhibition, % at 5.6 µM | AID 1527, 2009 | purified VIM-2, nitrocefin hydrolysis, epi-absorbance fluorescence | 290,000 tested, 0.89% active;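 active = inhibition above the mean of all tested compounds plus 3 SD, cutoff set per screening run, cut at about 7.5% in these data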;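 also: red hydrolysis product quenches plate fluorescence so inhibitors raise well fluorescence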
PLCg1 inh: PLC-gamma1 enzyme inhibitors, primary screen, biochemical, fluorescence, purified enzyme. 1-phosphatidylinositol 4,5-bisphosphate phosphodiesterase gamma-1 (Homo sapiens), P19174. fluorogenic substrate. inhibition, % at 12.2 µM. 370,000 tested, 0.84% active
PvdQ acylase: P. aeruginosa PvdQ acylase inhibitors, primary screen, biochemical, fluorescence, plate reader and imaging, single point | purified PvdQ acylase | 340,000 tested, 0.063% active | inhibition, % at 10 µM | PvdQ acylase [Pseudomonas aeruginosa LESB58]; in the data active = inhibition above about 30%, passing the limit was not always enough
PLCg1 ctr: PLC-gamma1 enzyme inhibitors, counter-screen for PLC-beta3 inhibitor project, biochemical, fluorescence; 3,300 tested, 3.1% active; shares compounds with PLCg1 inh; inhibition, % at 12.3 µM; purified PLC-gamma1, fluorogenic substrate
PLCbeta3 conf: PLC-beta3 inhibitor confirmation, biochemical, fluorescence, purified enzyme | inhibition, % at 12.3 µM | shares compounds with PLCg1 inh | fluorogenic substrate fluorescence | 3,300 tested, 1% active; in the data active = inhibition above about 11%
Of the large screens only hits and unclear results are named; the others gave an inactive call (follow-up assays come after a bar, where shown). A selection: hits, their analogues and other compounds. The true share with any hit is near 2%. Rule as the data show it, unless noted: active = inhibition above about 9.5%; inactive = the rest.

O=C(NC1CCCCN(Cc2cccc(C(F)(F)F)c2)C1=O)c1ccc(-c2ccccc2)cc1 (stereo unspecified)	none (no result: IMP-1 inhibitor, VIM-2 inhibitor, PvdQ acylase)
COC(=O)[C@]12C[C@H](CC(=O)N3CCN(C(=O)C4CC4)CC3)C(=O)N(CCc3ccc(OC)c(OC)c3)C1=C[C@H](C1CCCC1)O[C@@H]2C	none (no result: IMP-1 inhibitor, VIM-2 inhibitor, PvdQ acylase)
CCCCC1CCC(c2nc(-c3ccccn3)no2)CC1 (stereo unspecified)	PLCg1 inh 9.8 | PLCg1 ctr inactive | PLCbeta3 conf inactive
O=C(O)CCCn1cc(NC(=O)COc2ccccc2)cn1	PLCg1 inh 11 | PLCg1 ctr inactive | PLCbeta3 conf inactive
O=[N+]([O-])c1ccc(CN2CCOCCOCCN(Cc3ccc([N+](=O)[O-])cc3Cl)CCOCC2)c(Cl)c1	none (no result: IMP-1 inhibitor, VIM-2 inhibitor, PvdQ acylase)
CC(C)N(Cc1nc(-c2ccccc2)no1)S(=O)(=O)c1ccccc1	none
NC(=O)N/N=C/c1coc2ccc3ccccc3c2c1=O	none
COc1ccc(CCNC(=O)Nc2nnc([C@@H]3C[C@H](O)[C@@H](CO)O3)s2)cc1OC	none (no result: IMP-1 inhibitor, VIM-2 inhibitor, PvdQ acylase)
O=C(CCc1ccccc1-c1ccccc1CCNC(=O)COCc1ccccc1)NCc1ccccc1	none (no result: IMP-1 inhibitor, VIM-2 inhibitor, PvdQ acylase)
CCOc1cccc(CN2CCC(n3nccc3NC(=O)c3ccc4c(c3)OCO4)CC2)c1	PLCg1 inh 10 | PLCg1 ctr inactive | PLCbeta3 conf inactive
COc1ccccc1CCn1cnc(-c2ccccc2F)c1CC(C)C	PLCg1 inh 11 (no result: IMP-1 inhibitor, VIM-2 inhibitor, PvdQ acylase) | PLCg1 ctr inactive | PLCbeta3 conf inactive
Cc1onc(-c2ccccc2Cl)c1C(=O)OCn1nnc2ccccc2c1=O	PLCg1 inh 10.7 | PLCg1 ctr inactive | PLCbeta3 conf inactive
O=C(O)c1ccccc1C(=O)O	none (no result: IMP-1 inhibitor, VIM-2 inhibitor)
COc1ccc(C(CCN(Cc2ccc(OC)c(OC)c2)C(C)=O)C(C)C)cc1 (stereo unspecified)	PLCg1 inh 11 | PLCg1 ctr inactive | PLCbeta3 conf inactive
C/C=C/C(=O)Nc1cccc(C2=NOC3(C2)C[C@@H](C(N)=O)N(C(=O)c2cc([N+](=O)[O-])cc([N+](=O)[O-])c2C)C3)c1 (stereo partly specified)	PLCg1 inh 11 (no result: IMP-1 inhibitor, VIM-2 inhibitor) | PLCg1 ctr inactive | PLCbeta3 conf inactive
Oc1ccc(Cl)cc1N=Nc1ccccc1	none
CCOC(=O)c1cnn(-c2nc(-c3ccccc3F)cs2)c1C(F)(F)F	PLCg1 inh 9.8 | PLCg1 ctr inactive | PLCbeta3 conf inactive
C=CCN(CC#Cc1ccccn1)Cc1ccc(OC)cc1OC	none (no result: IMP-1 inhibitor, VIM-2 inhibitor, PvdQ acylase)
O=C(NCCc1ccc(O)cc1)c1[nH]c(C(F)(F)F)nc1-c1ccccc1	PLCg1 inh 12.8 (no result: IMP-1 inhibitor, VIM-2 inhibitor, PvdQ acylase) | PLCg1 ctr inactive | PLCbeta3 conf inactive
Cc1ccc(SCC(=O)NCC2CCCO2)cc1 (stereo unspecified)	PLCg1 inh 11 | PLCg1 ctr inactive | PLCbeta3 conf inactive
COc1ccc(CN2CCN(c3ncccn3)CC2)c(OC)c1	none
CCOc1ccc(NC(=O)C2CCN(S(=O)(=O)c3cccnc3)CC2)cc1	PLCg1 inh 12 | PLCg1 ctr inactive | PLCbeta3 conf inactive
Cn1c(=O)cc(C(=O)N/N=C/c2ccc(F)cc2)[nH]c1=O	PLCg1 inh 9.6 | PLCg1 ctr inactive | PLCbeta3 conf inactive
Cc1ccc(CN2CC(C(=O)N(CC(C)C)c3c(N)n(Cc4ccccc4)c(=O)[nH]c3=O)CC2=O)cc1 (stereo unspecified)	PLCg1 inh 10 (no result: IMP-1 inhibitor, VIM-2 inhibitor) | PLCg1 ctr inactive | PLCbeta3 conf inactive
COc1ccc(-n2c(SCC(=O)Nc3cc(C)c(NC(=O)c4ccccc4)cc3OC)nnc2-c2ccccc2F)cc1	none (no result: IMP-1 inhibitor, VIM-2 inhibitor, PvdQ acylase)
COc1cccc(-c2noc(C3CCCN(S(=O)(=O)c4cccc(Cl)c4C)C3)n2)c1 (stereo unspecified)	PLCg1 inh 12 | PLCg1 ctr inactive | PLCbeta3 conf inactive
O=C(Cc1cn(Cc2ccccc2)c2ccccc12)Nc1ccc(Nc2cccnc2)c(Br)c1	none (no result: IMP-1 inhibitor, VIM-2 inhibitor, PvdQ acylase)
O=C1CN(C(=O)COC(=O)c2cccc(Br)c2)c2ccccc2N1	PLCg1 inh 14 (no result: IMP-1 inhibitor, VIM-2 inhibitor) | PLCg1 ctr inactive | PLCbeta3 conf inactive
CN(c1ccccc1)S(=O)(=O)c1ccc2ccccc2c1	none
O=C(CSc1nc2ccccc2[nH]1)Nc1cc(C(F)(F)F)ccc1N1CCOCC1	none
O=C(CSC1CS(=O)(=O)c2cc([N+](=O)[O-])ccc21)NNC(=O)c1ccccc1 (stereo unspecified)	PLCg1 inh 10.0 | PLCg1 ctr inactive | PLCbeta3 conf inactive
CCCCCn1nnnc1C1(C)Cn2nccc2C(=O)N1Cc1ccco1 (stereo unspecified)	none (no result: IMP-1 inhibitor, VIM-2 inhibitor, PvdQ acylase)
CC12CCC(C(=O)Nc3ccccc3N3CCOCC3)(CC1=O)C2(C)C (stereo unspecified)	PLCg1 inh 9.5 | PLCg1 ctr inactive | PLCbeta3 conf inactive
CCOCCCNC(=O)c1cc2c(=O)[nH]c3ccccc3c2s1	none
Cc1c([N+](=O)[O-])cnc(Sc2ccccc2)c1[N+](=O)[O-]	PLCg1 inh 11 (no result: IMP-1 inhibitor, VIM-2 inhibitor) | PLCg1 ctr 9.5 | PLCbeta3 conf inactive
O=C1C(=C(I)I)c2ccccc2-c2ccccc21	PLCg1 inh 34 (no result: IMP-1 inhibitor, VIM-2 inhibitor) | PLCg1 ctr 39 | PLCbeta3 conf inactive
O=C(CSc1nnc(-c2cccnc2)n1-c1ccc(Cl)cc1)c1ccc(F)cc1	none (no result: IMP-1 inhibitor, VIM-2 inhibitor, PvdQ acylase)
O=C(OCc1ccccc1Cl)c1cc([N+](=O)[O-])ccc1N1CCOCC1	PLCg1 inh 14 | PLCg1 ctr inactive | PLCbeta3 conf inactive
CC(C)(C)OC(=O)N1CCC[C@H]1C(=O)N1CCC[C@H]1C(=O)NCc1ccncc1	PLCg1 inh 12 (no result: IMP-1 inhibitor, VIM-2 inhibitor, PvdQ acylase) | PLCg1 ctr inactive | PLCbeta3 conf inactive
Cc1ccc(O)c(C(=O)c2cnc3c(c2)COc2ccccc2-3)c1	PLCg1 inh 14 | PLCg1 ctr inactive | PLCbeta3 conf inactive
O=C(CCN1CCOCC1)c1ccc(N2CCCCC2)cc1	none (no result: IMP-1 inhibitor, VIM-2 inhibitor)
COc1ccc(NC(=O)CSc2nnc(-c3ccccc3Cl)n2Cc2ccco2)c(OC)c1	none
COc1ccc(C2=NOC(Cn3nc(-c4ccccc4)cc3C(=O)NCc3cccc(Br)c3)C2)cc1 (stereo unspecified)	PLC-beta3 inh 16 (no result: IMP-1 inhibitor, VIM-2 inhibitor) | PLCg1 ctr inactive | PLCbeta3 conf inactive
CN(Cc1cccc(Cl)c1Cl)C(=O)CCNC(=O)c1ccco1	PLCg1 inh 12 (no result: IMP-1 inhibitor, VIM-2 inhibitor) | PLCg1 ctr inactive | PLCbeta3 conf inactive
COc1ccc(CNS(=O)(=O)/C=C/c2ccc(OC)cc2CNC(=O)OC(C)(C)C)cc1	none (no result: IMP-1 inhibitor, VIM-2 inhibitor, PvdQ acylase)
